Activity calls are given as the source filed them. No cut-off for these calls is given here.
How the values were obtained:
[1] = target: T1, Epidermal growth factor receptor (Homo sapiens, UniProt P00533); assay: Inhibition of N-terminal GST-tagged wild type human EGFR cytoplasmic domain (669 to 1210 residues) expressed in baculovirus expression system using FAM-labeled peptide as substrate after 10 mins by mobility shift assay
[2] = target: Epidermal growth factor receptor (Homo sapiens, UniProt P00533, DEL747/DEL747-750); assay: Inhibition of N-terminal GST-tagged human EGFR del 747-750 mutant cytoplasmic domain expressed in baculovirus expression system using FAM-labeled peptide as substrate after 10 mins by mobility shift assay
[3] = target: Fibroblast growth factor receptor 1 (Homo sapiens) (UniProt P11362); assay: Inhibition of N-terminal GST-tagged human FGFR1 cytoplasmic domain (398 to 822 residues) expressed in baculovirus expression system at […] using FAM-labeled peptide as substrate after 10 mins by mobility shift assay relative to control
In short: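 Caliper mobility-shift kinase assay. Kinase in kinase base buffer was preincubated with compound for 10 min at room temperature. FAM-labelled peptide and ATP at Km were then added, and the reaction ran at 28 °C until quenched with buffer. Screening concentration was 1 µM. Percent inhibition = (max − conversion)/(max − min) × 100, with DMSO as max and a low control as min.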

[4] = system: NCI-H3255; assay: Antiproliferative activity against human H3255 cells after 72 hrs by MTT assay; format: functional, cell-based; conditions: NCI-H3255, 72 h
In short: (§1)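 Cells seeded at 3000/well in growth medium with 10% FBS and left overnight. Treated in triplicate for 72 h at nine concentrations (0.458 to 30,000 nM), with DMSO-only controls. MTT (5 mg/mL) added for the last 4 h, formazan dissolved in DMSO, absorbance read at 490 nm. IC50 from non-linear sigmoidal dose-response fit.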

[5] = system: A-431; assay: Antiproliferative activity against human A431 cells after 72 hrs by MTT assay; format: functional, cell-based; conditions: A-431, 72 h; in short: as §1
[6] = system: HCC827; assay: Antiproliferative activity against human HCC827 cells after 72 hrs by MTT assay; format: functional, cell-based; conditions: HCC827, 72 h; in short: as §1
[7] = system: NCI-H1975; assay: Antiproliferative activity against human NCI-H1975 cells after 72 hrs by MTT assay; format: functional, cell-based; conditions: NCI-H1975, 72 h; in short: as §1
[8] = system: PC-9; assay: Antiproliferative activity against human PC9 cells after 72 hrs by MTT assay; format: functional, cell-based; conditions: PC-9, 72 h; in short: as §1
[9] = system: BEAS-2B; assay: Cytotoxicity against human BEAS2B cells after 72 hrs by MTT assay; format: cell-based; in short: as §1
[10] = target: T1, Epidermal growth factor receptor; assay: Inhibition of EGFR in human H3255 cells assessed as decrease in EGF-induced ERK1/2 phosphorylation by Western blot method; format: cell-based
In short: (§2)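 Cell lysates prepared in protein lysis buffer and cleared at 12,000 g for 10 min at 4 °C. 50 μg protein per lane was run on a gel, transferred to PVDF and immunoblotted, with GAPDH as the loading control.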

[11] = target: T1, Epidermal growth factor receptor; assay: Inhibition of EGFR in human H1975 cells assessed as decrease in EGF-induced ERK1/2 phosphorylation by Western blot method; format: cell-based; in short: as §2
[12] = target: T1, Epidermal growth factor receptor; assay: Inhibition of EGF-induced EGFR autophosphorylation at Y1068 residues in human H1975 cells by Western blot method; format: cell-based; in short: as §2
[13] = target: T1, Epidermal growth factor receptor; assay: Inhibition of EGFR in human HCC827 cells assessed as decrease in EGF-induced AKT phosphorylation by Western blot method; format: cell-based; in short: as §2
[14] = system: NCI-H3255; assay: Induction of apoptosis in human H3255 cells assessed as necrotic cells at 500 nM after 48 hrs by Annexin V-FITC/PI staining based flow cytometry (reference value: 7.06%); format: functional
[15] = system: NCI-H3255; assay: Induction of apoptosis in human H3255 cells assessed as early apoptotic cells at 1000 nM after 48 hrs by Annexin V-FITC/PI staining based flow cytometry (reference value: 3.22%); format: functional
[16] = system: A-431; assay: Induction of apoptosis in human A431 cells assessed as viable cells at 250 nM after 48 hrs by Annexin V-FITC/PI staining based flow cytometry (reference value: 90.3%); format: functional; conditions: A-431, 48 h, read-out: Activity
[17] = system: A-431; assay: Induction of apoptosis in human A431 cells assessed as necrotic cells at 250 nM after 48 hrs by Annexin V-FITC/PI staining based flow cytometry (reference value: 4.16%); format: functional
[18] = system: A-431; assay: Induction of apoptosis in human A431 cells assessed as early apoptotic cells at 1000 nM after 48 hrs by Annexin V-FITC/PI staining based flow cytometry (reference value: 3.40%); format: functional
[19] = system: HCC827; assay: Induction of apoptosis in human HCC827 cells assessed as late apoptotic cells at 500 nM after 48 hrs by Annexin V-FITC/PI staining based flow cytometry (reference value: 1.15%); format: functional
[20] = system: HCC827; assay: Induction of apoptosis in human HCC827 cells assessed as viable cells at 1000 nM after 48 hrs by Annexin V-FITC/PI staining based flow cytometry (reference value: 94.6%); format: functional; conditions: HCC827, 48 h, read-out: Activity
[21] = system: HCC827; assay: Induction of apoptosis in human HCC827 cells assessed as early apoptotic cells at 1000 nM after 48 hrs by Annexin V-FITC/PI staining based flow cytometry (reference value: 2.83%); format: functional
[22] = system: HCC827; assay: Induction of apoptosis in human HCC827 cells assessed as necrotic cells at 1000 nM after 48 hrs by Annexin V-FITC/PI staining based flow cytometry (reference value: 1.41%); format: functional
[23] = system: NCI-H1975; assay: Induction of apoptosis in human NCI-H1975 cells assessed as late apoptotic cells at 250 nM after 48 hrs by Annexin V-FITC/PI staining based flow cytometry (reference value: 1.91%); format: functional
[24] = system: NCI-H1975; assay: Induction of apoptosis in human NCI-H1975 cells assessed as early apoptotic cells at 500 nM after 48 hrs by Annexin V-FITC/PI staining based flow cytometry (reference value: 2.07%); format: functional
[25] = system: NCI-H1975; assay: Induction of apoptosis in human NCI-H1975 cells assessed as late apoptotic cells at 500 nM after 48 hrs by Annexin V-FITC/PI staining based flow cytometry (reference value: 1.91%); format: functional
[26] = system: NCI-H1975; assay: Induction of apoptosis in human NCI-H1975 cells assessed as viable cells at 1000 nM after 48 hrs by Annexin V-FITC/PI staining based flow cytometry (reference value: 93.7%); format: functional; conditions: NCI-H1975, 48 h, read-out: Activity
[27] = system: NCI-H1975; assay: Induction of apoptosis in human NCI-H1975 cells assessed as late apoptotic cells after 48 hrs by Annexin V-FITC/PI staining based flow cytometry; format: functional, cell-based
[28] = system: NCI-H1975; assay: Cell cycle arrest in human NCI-H1975 cells assessed as accumulation at G2/M phase after 24 hrs by propidium iodide staining based flow cytometry; format: functional
In short: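 NCI-H1975 cells (2×10^5) seeded in 6-well plates overnight, then treated 24 h at 50, 100, 250 or 500 nM; 1‰ DMSO medium as control. Cells harvested, washed in cold PBS, fixed in 70% cold ethanol at −20 °C overnight, stained with PI/RNase buffer and analysed by flow cytometry. n=3.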

[29] = system: Mus musculus; assay: In vivo inhibition of ERK1/2 phosphorylation in tumor of BALB/C nude mouse xenografted with human PC9 cells at 15 to 30 mg/kg, ip qd administered for 19 days by immunoblot method; format: functional, organism-based

Chain of Epidermal growth factor receptor (Homo sapiens, UniProt P00533, DEL747/DEL747-750) (P00533 with tags, fused parts or gaps DEL747/DEL747-750 limits assumed): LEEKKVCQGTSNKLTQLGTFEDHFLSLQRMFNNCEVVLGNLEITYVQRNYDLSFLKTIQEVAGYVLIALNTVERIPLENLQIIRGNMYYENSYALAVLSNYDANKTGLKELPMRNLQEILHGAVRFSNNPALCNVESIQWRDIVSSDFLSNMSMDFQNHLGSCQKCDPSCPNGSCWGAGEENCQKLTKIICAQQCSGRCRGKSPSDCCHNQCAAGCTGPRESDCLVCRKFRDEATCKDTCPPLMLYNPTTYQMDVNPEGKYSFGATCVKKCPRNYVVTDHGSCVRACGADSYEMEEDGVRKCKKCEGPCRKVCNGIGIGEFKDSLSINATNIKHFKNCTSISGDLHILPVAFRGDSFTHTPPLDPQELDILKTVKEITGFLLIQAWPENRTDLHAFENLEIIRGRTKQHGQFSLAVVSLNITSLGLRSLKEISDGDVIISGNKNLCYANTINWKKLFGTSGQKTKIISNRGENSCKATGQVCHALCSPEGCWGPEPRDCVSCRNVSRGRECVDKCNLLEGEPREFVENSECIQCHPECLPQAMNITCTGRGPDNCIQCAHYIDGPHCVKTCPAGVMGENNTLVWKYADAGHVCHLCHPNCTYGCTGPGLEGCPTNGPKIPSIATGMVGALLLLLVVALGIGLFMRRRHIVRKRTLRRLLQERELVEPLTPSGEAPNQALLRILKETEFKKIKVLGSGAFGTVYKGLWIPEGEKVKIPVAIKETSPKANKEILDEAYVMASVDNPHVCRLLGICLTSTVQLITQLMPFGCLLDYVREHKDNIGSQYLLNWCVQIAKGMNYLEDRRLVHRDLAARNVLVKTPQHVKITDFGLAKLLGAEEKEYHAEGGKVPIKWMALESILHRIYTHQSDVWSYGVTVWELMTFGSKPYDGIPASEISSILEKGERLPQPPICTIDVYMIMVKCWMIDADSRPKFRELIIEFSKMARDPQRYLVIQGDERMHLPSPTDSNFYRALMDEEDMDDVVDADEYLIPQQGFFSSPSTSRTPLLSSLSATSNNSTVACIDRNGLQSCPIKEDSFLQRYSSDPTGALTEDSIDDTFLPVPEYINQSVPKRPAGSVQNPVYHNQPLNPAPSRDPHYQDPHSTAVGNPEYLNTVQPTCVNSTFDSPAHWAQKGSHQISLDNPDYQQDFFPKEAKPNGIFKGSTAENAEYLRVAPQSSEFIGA
T1 sequence (P00533 whole entry, the tested form may be a part): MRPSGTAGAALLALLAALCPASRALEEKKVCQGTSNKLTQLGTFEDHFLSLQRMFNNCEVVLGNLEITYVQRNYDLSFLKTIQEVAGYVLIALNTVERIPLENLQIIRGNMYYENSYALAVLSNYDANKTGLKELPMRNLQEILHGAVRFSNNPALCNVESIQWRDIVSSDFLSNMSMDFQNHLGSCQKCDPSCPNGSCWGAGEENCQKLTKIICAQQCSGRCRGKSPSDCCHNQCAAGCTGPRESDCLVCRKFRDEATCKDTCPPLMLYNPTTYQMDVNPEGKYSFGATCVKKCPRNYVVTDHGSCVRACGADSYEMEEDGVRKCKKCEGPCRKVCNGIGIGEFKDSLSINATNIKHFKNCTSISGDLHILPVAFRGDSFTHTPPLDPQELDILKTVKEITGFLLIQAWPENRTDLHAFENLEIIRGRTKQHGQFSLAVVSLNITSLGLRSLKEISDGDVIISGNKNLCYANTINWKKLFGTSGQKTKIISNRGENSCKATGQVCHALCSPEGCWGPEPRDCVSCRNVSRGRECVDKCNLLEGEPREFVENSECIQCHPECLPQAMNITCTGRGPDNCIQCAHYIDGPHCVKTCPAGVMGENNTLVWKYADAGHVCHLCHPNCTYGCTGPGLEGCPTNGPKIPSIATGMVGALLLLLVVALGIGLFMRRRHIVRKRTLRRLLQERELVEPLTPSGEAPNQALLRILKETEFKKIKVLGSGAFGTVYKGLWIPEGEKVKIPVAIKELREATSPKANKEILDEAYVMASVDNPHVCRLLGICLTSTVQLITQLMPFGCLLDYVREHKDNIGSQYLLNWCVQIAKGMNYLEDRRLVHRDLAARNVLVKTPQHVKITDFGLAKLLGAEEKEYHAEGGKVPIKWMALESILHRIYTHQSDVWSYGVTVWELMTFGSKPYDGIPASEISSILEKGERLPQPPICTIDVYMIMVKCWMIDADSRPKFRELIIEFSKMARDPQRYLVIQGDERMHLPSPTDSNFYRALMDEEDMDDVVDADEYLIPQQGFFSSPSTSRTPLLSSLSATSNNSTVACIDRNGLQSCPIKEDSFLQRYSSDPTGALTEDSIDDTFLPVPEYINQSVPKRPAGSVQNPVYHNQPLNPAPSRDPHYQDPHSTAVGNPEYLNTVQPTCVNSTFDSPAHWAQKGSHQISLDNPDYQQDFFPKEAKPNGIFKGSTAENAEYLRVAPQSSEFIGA

| Structure (SMILES) | IC50 [1] | IC50 [2] | inhibition [3] | IC50 [4] | IC50 [5] | IC50 [6] | IC50 [7] | IC50 [8] | IC50 [9] | also measured |
| --- | --- | --- | --- | --- | --- | --- | --- | --- | --- | --- |
| COc1cccc(Nc2cc(NC(=O)CCCC(=O)O)ncn2)c1 | 37 nM | 12 nM | -5.5% | – | – | – | – | – | – | – |
| O=C(O)CCCC(=O)Nc1cc(N2CCOCC2)ncn1 | 53 nM | 11 nM | – | 5690 nM | 780 nM | 1560 nM | 1160 nM | 560 nM | 17900 nM | – |
| COc1cccc(Nc2cc(Nc3cc(OC)ccc3OC)ncn2)c1 | – | – | -9.3% | 860 nM | 740 nM | 1140 nM | 890 nM | 450 nM | 21400 nM | inhibition [10]: Dose-dependent effect; inhibition [11]: Dose-dependent effect; inhibition [12]: Dose-dependent effect; inhibition [13]: Dose-dependent effect; Activity [14]: 4.88%; Activity [15]: 17.6%; viability at 0.25 µM [16]: 79.3%; Activity [17]: 3.41%; Activity [18]: 18.1%; Activity [19]: 7.72%; viability at 1 µM [20]: 53.4%; Activity [21]: 19.6%; Activity [22]: 12.6%; Activity [23]: 13.5%; Activity [24]: 25%; Activity [25]: 15.5%; viability at 1 µM [26]: 46.4%; Activity [27]: Dose-dependent effect; Activity [28]: Dose-dependent effect; inhibition [29]: Active |
| CCOC(=O)c1ccc(Nc2cc(NC(=O)CCCC(=O)O)ncn2)cc1 | 48 nM | 21 nM | -5.3% | – | – | – | – | – | – | – |
| COc1ccc(Nc2cc(NC(=O)c3ccccc3)ncn2)cc1 | 81 nM | 26 nM | 2.8% | 8880 nM | 9460 nM | 5350 nM | 11400 nM | 660 nM | 18500 nM | – |
| O=C(O)CCCC(=O)Nc1cc(Nc2cccc(Cl)c2)ncn1 | – | – | -8.8% | > 30000 nM | > 30000 nM | 4020 nM | > 30000 nM | 2000 nM | 18000 nM | – |
